Results as given in ChEMBL document CHEMBL3098020, “Synthesis and biological evaluation of novel 2-amino-3-aroyl-4-neopentyl-5-substituted thiophene derivatives as allosteric enhancers of the A₁ adenosine receptor” (Bioorg Med Chem, 2014).

Legend:
[1] = molecular target: T1, Adenosine receptor A1 (Homo sapiens) (UniProt P30542); assay: Potentiation of [3H]CCPA binding to human adenosine A1 receptor expressed in CHO cell membranes at 10 uM after 90 mins relative to [3H]CCPA-treated control
T1 sequence (whole entry): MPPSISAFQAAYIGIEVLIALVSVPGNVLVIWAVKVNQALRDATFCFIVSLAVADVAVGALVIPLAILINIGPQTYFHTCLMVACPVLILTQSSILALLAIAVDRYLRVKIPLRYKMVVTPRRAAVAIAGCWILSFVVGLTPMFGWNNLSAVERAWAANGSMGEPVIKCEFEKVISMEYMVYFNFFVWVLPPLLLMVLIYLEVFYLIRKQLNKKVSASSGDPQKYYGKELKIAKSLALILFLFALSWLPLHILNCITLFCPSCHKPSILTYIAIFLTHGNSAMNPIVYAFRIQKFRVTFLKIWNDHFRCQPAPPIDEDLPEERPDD

[2] = molecular target: Adenosine receptor A2a (Homo sapiens) (UniProt P29274); assay: Displacement of [3H]-ZM241385 from human adenosine A2A receptor expressed in CHO cell membranes at 10 uM by scintillation counting analysis relative to control
Summary of the method: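 A2A-expressing CHO membranes, pretreated with adenosine deaminase, in 50 mM Tris-HCl, 10 mM MgCl₂ pH 7.4 with 1 nM [³H]ZM 241385. Incubated 60 min at 4 °C. Compound 10 µM in 1% DMSO final. Filtration and scintillation counting; percent inhibition of specific binding.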

[3] = molecular target: T1, Adenosine receptor A1 (Homo sapiens); assay: Potentiation of CCPA-induced displacement of [3H]-DPCPX from human adenosine A1 receptor expressed in CHO cell membranes at 10 uM after 90 mins relative to CCPA-treated control
Summary of the method: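 CCPA (0.01 nM–1 µM) competition against [³H]DPCPX in hA1-CHO membranes, with or without compound at 10 µM. Nonspecific binding defined with 1 µM DPCPX. Ki calculated from IC50 by the Cheng-Prusoff equation; CCPA Ki shift given as fold change; three experiments.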

[4] = molecular target: T1, Adenosine receptor A1 (Homo sapiens); assay: Displacement of [3H]-DPCPX from human adenosine A1 receptor expressed in CHO cell membranes at 10 uM by scintillation counting analysis relative to control
Summary of the method: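 hA1-CHO membranes, pretreated with adenosine deaminase, in 50 mM Tris-HCl pH 7.4 with 1 nM [³H]DPCPX. Incubated 120 min at 25 °C. Compound 10 µM added from 100-fold DMSO stock, 1% DMSO final. Bound ligand collected on glass-fibre filters and counted by scintillation; percent inhibition of specific binding.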

[5] = molecular target: T1, Adenosine receptor A1 (Homo sapiens); assay: (§1) Allosteric enhancement of human adenosine A1 receptor expressed in CHO cells assessed as inhibition of forskolin-stimulated cAMP production at 10 uM preincubated for 10 mins followed by forskolin challenge measured after 5 mins by scintillation counting analysis relative to control; format: functional, cell-based
Summary of the method: (§2)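 hA1-CHO cells (10⁶ cells/mL) in phosphate buffer with adenosine deaminase 1.0 IU/mL and Ro 20-1724 0.5 mM, preincubated 10 min at 37 °C. Compound added for 10 min, alone or at 100 nM with CCPA 1 pM. Forskolin 1 µM added for 5 min, stopped with cold 6% TCA. cAMP measured by [³H]-cAMP competition protein-binding assay; percent inhibition versus control; three experiments.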

[6] = molecular target: T1, Adenosine receptor A1 (Homo sapiens); assay: as §1, with “100 nM” for “10 uM”, “analysis in presence of CCPA” for “analysis”; format: functional, cell-based; summary of the method: as §2
[7] = molecular target: T2, Adenosine receptor A3 (Homo sapiens) (UniProt P0DMS8); assay: Displacement of [3H]-MRE-3008-F20 from human adenosine A3 receptor expressed in CHO cell membranes at 10 uM by scintillation counting analysis relative to control
T2 sequence (whole entry): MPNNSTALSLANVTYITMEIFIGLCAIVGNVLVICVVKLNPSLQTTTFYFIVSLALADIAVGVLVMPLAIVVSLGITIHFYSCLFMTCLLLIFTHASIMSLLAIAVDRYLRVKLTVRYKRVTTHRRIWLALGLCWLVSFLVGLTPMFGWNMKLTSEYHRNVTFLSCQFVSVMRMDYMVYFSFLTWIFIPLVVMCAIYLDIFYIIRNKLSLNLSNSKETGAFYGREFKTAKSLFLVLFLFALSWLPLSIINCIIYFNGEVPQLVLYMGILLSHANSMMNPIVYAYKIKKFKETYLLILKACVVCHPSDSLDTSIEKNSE
Summary of the method: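 A3-expressing CHO membranes in 50 mM Tris-HCl, 10 mM MgCl₂, 1 mM EDTA pH 7.4 with 2 nM [³H]MRE-3008-F20. Incubated 120 min at 4 °C. Compound 10 µM in 1% DMSO final. Filtration and scintillation counting; percent inhibition of specific binding.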

Adenosine receptor A2a (Homo sapiens), sequence (P29274 whole entry): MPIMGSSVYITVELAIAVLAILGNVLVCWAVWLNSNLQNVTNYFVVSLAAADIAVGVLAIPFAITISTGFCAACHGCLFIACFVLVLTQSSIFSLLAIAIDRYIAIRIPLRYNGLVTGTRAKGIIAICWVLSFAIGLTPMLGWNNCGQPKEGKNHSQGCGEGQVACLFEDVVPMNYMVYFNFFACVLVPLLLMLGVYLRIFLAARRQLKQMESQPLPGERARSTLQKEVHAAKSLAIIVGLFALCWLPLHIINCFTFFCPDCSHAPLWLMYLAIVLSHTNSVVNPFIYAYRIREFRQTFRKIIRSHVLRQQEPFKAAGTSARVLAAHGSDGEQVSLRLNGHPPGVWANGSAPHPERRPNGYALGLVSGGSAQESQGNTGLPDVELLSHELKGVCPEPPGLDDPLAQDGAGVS

Row | Structure (SMILES) | fold change (FC) [1] | inhibition [2] [%] | fold change (FC) [3] | inhibition [4] [%] | inhibition [5] [%] | inhibition [6] [%] | inhibition [7] [%]
1 | CC(C)(C)Cc1c(-c2cc(F)ccc2F)sc(N)c1C(=O)c1ccc(Cl)cc1 | 5.3 | 1 | 3.4 | 3 | 46 | 45 | 1
2 | Cc1ccc(C(=O)c2c(N)sc(Br)c2CC(C)(C)C)cc1 | 6.4 | 1 | 4.3 | 1 | 61 | 63 | 1
3 | COc1ccc(-c2sc(N)c(C(=O)c3ccc(Cl)cc3)c2CC(C)(C)C)cc1 | 6.1 | 1 | 4.3 | 1 | 44 | 43 | 2
4 | CC(C)(C)Cc1c(-c2cccs2)sc(N)c1C(=O)c1ccc(Cl)cc1 | 6.2 | 2 | 3.9 | 1 | 58 | 62 | 1
5 | COc1ccccc1-c1sc(N)c(C(=O)c2ccc(Cl)cc2)c1CC(C)(C)C | 2.5 | 1 | 1.9 | 1 | 27 | 29 | 1
6 | CC(C)(C)Cc1c(-c2ccccn2)sc(N)c1C(=O)c1ccc(Cl)cc1 | 3.5 | 1 | 2.2 | 1 | 40 | 43 | 1
7 | CC(C)(C)Cc1c(-c2cccnc2)sc(N)c1C(=O)c1ccc(Cl)cc1 | 3.7 | 1 | 2.2 | 1 | 37 | 41 | 1
8 | CC(C)(C)Cc1c(-c2ccccc2)sc(N)c1C(=O)c1ccc(Cl)cc1 | 6.9 | 1 | 4.8 | 1 | 51 | 53 | 1
9 | CC(C)(C)Cc1c(-c2ccsc2)sc(N)c1C(=O)c1ccc(Cl)cc1 | 6.4 | 1 | 4.7 | 2 | 62 | 67 | 4
10 | CC(C)(C)Cc1c(-c2ccccc2)sc(N)c1C(=O)c1ccccc1Cl | 5.4 | 1 | 3.9 | 1 | 38 | 41 | 1
11 | COc1ccc(-c2sc(N)c(C(=O)c3ccc(Cl)cc3)c2C)cc1 | 2.1 | 1 | 1.8 | 1 | 24 | 22 | 1
12 | Cc1cccc(-c2sc(N)c(C(=O)c3ccc(Cl)cc3)c2CC(C)(C)C)c1 | 4.7 | 1 | 4.1 | 1 | 47 | 51 | 1
13 | Cc1ccc(C(=O)c2c(CC(C)(C)C)csc2N)cc1 | 3.3 | 1 | 2 | 1 | 38 | 35 | 1
14 | CC(C)(C)Cc1c(-c2ccc(Cl)c(Cl)c2)sc(N)c1C(=O)c1ccc(Cl)cc1 | 6 | 1 | 4.3 | 1 | 59 | 61 | 1
15 | CC(C)(C)Cc1c(Br)sc(N)c1C(=O)c1ccc(Cl)cc1 | 6.8 | 2 | 4.5 | 1 | 48 | 50 | 1
16 | CC(C)(C)Cc1c(-c2ccccc2)sc(N)c1C(=O)c1ccc(Cl)c(Cl)c1 | 5.9 | 1 | 4.8 | 1 | 56 | 57 | 6

Next, values leading:

Row | fold change (FC) [1] | inhibition [2] [%] | fold change (FC) [3] | inhibition [4] [%] | inhibition [5] [%] | inhibition [6] [%] | inhibition [7] [%] | Structure (SMILES)
17 | 5.6 | 1 | 3.1 | 1 | 55 | 56 | 1 | CC(C)(C)Cc1c(-c2ccoc2)sc(N)c1C(=O)c1ccc(Cl)cc1
18 | 6.3 | 2 | 5.8 | 1 | 55 | 57 | 1 | COc1cccc(-c2sc(N)c(C(=O)c3ccc(Cl)cc3)c2CC(C)(C)C)c1
19 | 2.6 | 1 | 1.7 | 1 | 28 | 30 | 1 | CC(C)(C)Cc1csc(N)c1C(=O)c1cccc(C(F)(F)F)c1
20 | 1.3 | 1 | 1.6 | 1 | 11 | 18 | 1 | CC(C)(C)c1csc(N)c1C(=O)c1ccc(Cl)cc1
21 | 1.8 | 1 | 1.9 | 1 | 21 | 25 | 1 | Cc1c(Br)sc(N)c1C(=O)c1ccc(Cl)cc1
22 | 5.1 | 1 | 3.5 | 1 | 49 | 47 | 1 | CC(C)(C)Cc1c(-c2ccco2)sc(N)c1C(=O)c1ccc(Cl)cc1
23 | 1.5 | 8 | 1.5 | 1 | 18 | 20 | 1 | Cc1c(-c2ccccc2)sc(N)c1C(=O)c1ccc(Cl)cc1
24 | 5.5 | 1 | 3.7 | 1 | 50 | 52 | 9 | CC(C)(C)Cc1c(-c2ccc(F)cc2)sc(N)c1C(=O)c1ccc(Cl)cc1
25 | 6.3 | 4 | 3.1 | 2 | 59 | 57 | 5 | CC(C)(C)Cc1c(-c2ccccc2)sc(N)c1C(=O)c1cccc(Cl)c1
26 | 1.4 | 1 | 1.1 | 1 | 12 | 19 | 1 | Cc1noc(C)c1-c1sc(N)c(C(=O)c2ccc(Cl)cc2)c1CC(C)(C)C
27 | 3.6 | 1 | 2.4 | 1 | 45 | 48 | 1 | CC(C)(C)Cc1c(Br)sc(N)c1C(=O)c1cccc(Cl)c1
